Tested on: Fibroblast
Assay: Multiplex assay against human fibroblast
Format: toxicity, cell-based
Procedure, shortened: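 Compound was added to live cells that had been stained at seeding with Hoechst33342, BioTracker Green Microtubule Cytoskeleton Dye, MitoTracker Red and Annexin V Alexa Fluor 680, and imaging followed on a CQ1 microscope at 37°C and 5% CO2. CellPathfinder machine-learning gating divided cells into Hoechst high-intensity objects or normal cells, normal cells into healthy, pyknosed or fragmented nuclei, and pyknosed cells into mitotic or apoptotic. Tubulin, mitochondrial-mass and membrane-permeability phenotypes are per cents of healthy-nucleus cells.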

[1] = 12 h, 1 µM, compound concentration 1 uM, replicate 1
[2] = 12 h, 1 µM, compound concentration 1 uM, replicate 2
[3] = 12 h, 10 µM, compound concentration 10 uM, replicate 1
[4] = 12 h, 10 µM, compound concentration 10 uM, replicate 2
[5] = 24 h, 1 µM, compound concentration 1 uM, replicate 1
[6] = 24 h, 1 µM, compound concentration 1 uM, replicate 2
[7] = 24 h, 10 µM, compound concentration 10 uM, replicate 1
[8] = 24 h, 10 µM, compound concentration 10 uM, replicate 2
[9] = 48 h, 1 µM, compound concentration 1 uM, replicate 1
[10] = 48 h, 1 µM, compound concentration 1 uM, replicate 2
[11] = 48 h, 10 µM, compound concentration 10 uM, replicate 1
[12] = 48 h, 10 µM, compound concentration 10 uM, replicate 2

Compound: COC(=N)c1nc2ccc3ncnc(Nc4ccc(OC)cc4F)c3c2s1
- Population Apoptotic (%) [1]: 55%
- Population Fragmented Nuclei (%) [1]: 30%
- Population Healthy Nuclei (%) [1]: 60%
- Population Hoechst High Intensity Objects (%) [1]: 17%
- Population Membrane Permeable-Phenotype (%) [1]: 3%
- Population Mitochondria Different-Phenotype (%) [1]: 3%
- Population Mitotic Cells (%) [1]: 44%
- Population Normal (%) [1]: 82%
- Population Pyknosed Nuclei (%) [1]: 9%
- Population Tubulin-Different-Phenotype (%) [1]: 1%
- Total Cell Count [1]: 119
- Population Apoptotic (%) [2]: 28%
- Population Fragmented Nuclei (%) [2]: 50%
- Population Healthy Nuclei (%) [2]: 34%
- Population Hoechst High Intensity Objects (%) [2]: 33%
- Population Membrane Permeable-Phenotype (%) [2]: 6%
- Population Mitochondria Different-Phenotype (%) [2]: 6%
- Population Mitotic Cells (%) [2]: 71%
- Population Normal (%) [2]: 66%
- Population Pyknosed Nuclei (%) [2]: 15%
- Population Tubulin-Different-Phenotype (%) [2]: 6%
- Total Cell Count [2]: 69
- Population Apoptotic (%) [3]: 76%
- Population Fragmented Nuclei (%) [3]: 20%
- Population Healthy Nuclei (%) [3]: 60%
- Population Hoechst High Intensity Objects (%) [3]: 11%
- Population Membrane Permeable-Phenotype (%) [3]: 7%
- Population Mitochondria Different-Phenotype (%) [3]: 0%
- Population Mitotic Cells (%) [3]: 23%
- Population Normal (%) [3]: 88%
- Population Pyknosed Nuclei (%) [3]: 18%
- Population Tubulin-Different-Phenotype (%) [3]: 1%
- Total Cell Count [3]: 238
- Population Apoptotic (%) [4]: 100%
- Population Fragmented Nuclei (%) [4]: 57%
- Population Healthy Nuclei (%) [4]: 35%
- Population Hoechst High Intensity Objects (%) [4]: 30%
- Population Membrane Permeable-Phenotype (%) [4]: 5%
- Population Mitochondria Different-Phenotype (%) [4]: 5%
- Population Mitotic Cells (%) [4]: 0%
- Population Normal (%) [4]: 69%
- Population Pyknosed Nuclei (%) [4]: 7%
- Population Tubulin-Different-Phenotype (%) [4]: 5%
- Total Cell Count [4]: 82
- Population Apoptotic (%) [5]: 77%
- Population Fragmented Nuclei (%) [5]: 41%
- Population Healthy Nuclei (%) [5]: 50%
- Population Hoechst High Intensity Objects (%) [5]: 19%
- Population Membrane Permeable-Phenotype (%) [5]: 8%
- Population Mitochondria Different-Phenotype (%) [5]: 6%
- Population Mitotic Cells (%) [5]: 22%
- Population Normal (%) [5]: 80%
- Population Pyknosed Nuclei (%) [5]: 7%
- Population Tubulin-Different-Phenotype (%) [5]: 1%
- Total Cell Count [5]: 146
- Population Apoptotic (%) [6]: 42%
- Population Fragmented Nuclei (%) [6]: 44%
- Population Healthy Nuclei (%) [6]: 36%
- Population Hoechst High Intensity Objects (%) [6]: 30%
- Population Membrane Permeable-Phenotype (%) [6]: 7%
- Population Mitochondria Different-Phenotype (%) [6]: 7%
- Population Mitotic Cells (%) [6]: 57%
- Population Normal (%) [6]: 69%
- Population Pyknosed Nuclei (%) [6]: 18%
- Population Tubulin-Different-Phenotype (%) [6]: 14%
- Total Cell Count [6]: 55
- Population Apoptotic (%) [7]: 65%
- Population Fragmented Nuclei (%) [7]: 20%
- Population Healthy Nuclei (%) [7]: 62%
- Population Hoechst High Intensity Objects (%) [7]: 13%
- Population Membrane Permeable-Phenotype (%) [7]: 5%
- Population Mitochondria Different-Phenotype (%) [7]: 2%
- Population Mitotic Cells (%) [7]: 34%
- Population Normal (%) [7]: 86%
- Population Pyknosed Nuclei (%) [7]: 17%
- Population Tubulin-Different-Phenotype (%) [7]: 1%
- Total Cell Count [7]: 246
- Population Apoptotic (%) [8]: 50%
- Population Fragmented Nuclei (%) [8]: 54%
- Population Healthy Nuclei (%) [8]: 37%
- Population Hoechst High Intensity Objects (%) [8]: 30%
- Population Membrane Permeable-Phenotype (%) [8]: 10%
- Population Mitochondria Different-Phenotype (%) [8]: 5%
- Population Mitotic Cells (%) [8]: 50%
- Population Normal (%) [8]: 69%
- Population Pyknosed Nuclei (%) [8]: 7%
- Population Tubulin-Different-Phenotype (%) [8]: 10%
- Total Cell Count [8]: 73

Compound: CN1C2CCC1CC(OC(c1ccc(F)cc1)c1ccc(F)cc1)C2.Cl (configuration not stated)
- Population Apoptotic (%) [1]: 53%
- Population Fragmented Nuclei (%) [1]: 26%
- Population Healthy Nuclei (%) [1]: 45%
- Population Hoechst High Intensity Objects (%) [1]: 12%
- Population Membrane Permeable-Phenotype (%) [1]: 21%
- Population Mitochondria Different-Phenotype (%) [1]: 11%
- Population Mitotic Cells (%) [1]: 46%
- Population Normal (%) [1]: 87%
- Population Pyknosed Nuclei (%) [1]: 27%
- Population Tubulin-Different-Phenotype (%) [1]: 52%
- Total Cell Count [1]: 106
- Population Apoptotic (%) [2]: 100%
- Population Fragmented Nuclei (%) [2]: 5%
- Population Healthy Nuclei (%) [2]: 92%
- Population Hoechst High Intensity Objects (%) [2]: 2%
- Population Membrane Permeable-Phenotype (%) [2]: 3%
- Population Mitochondria Different-Phenotype (%) [2]: 4%
- Population Mitotic Cells (%) [2]: 0%
- Population Normal (%) [2]: 97%
- Population Pyknosed Nuclei (%) [2]: 1%
- Population Tubulin-Different-Phenotype (%) [2]: 8%
- Total Cell Count [2]: 69
- Population Apoptotic (%) [3]: 64%
- Population Fragmented Nuclei (%) [3]: 31%
- Population Healthy Nuclei (%) [3]: 50%
- Population Hoechst High Intensity Objects (%) [3]: 9%
- Population Mitochondria Different-Phenotype (%) [3]: 37%
- Population Mitotic Cells (%) [3]: 36%
- Population Normal (%) [3]: 90%
- Population Pyknosed Nuclei (%) [3]: 18%
- Population Tubulin-Different-Phenotype (%) [3]: 68%
- Total Cell Count [3]: 148
- Population Apoptotic (%) [4]: 80%
- Population Fragmented Nuclei (%) [4]: 8%
- Population Healthy Nuclei (%) [4]: 78%
- Population Hoechst High Intensity Objects (%) [4]: 6%
- Population Membrane Permeable-Phenotype (%) [4]: 10%
- Population Mitochondria Different-Phenotype (%) [4]: 89%
- Population Mitotic Cells (%) [4]: 20%
- Population Normal (%) [4]: 93%
- Population Pyknosed Nuclei (%) [4]: 13%
- Population Tubulin-Different-Phenotype (%) [4]: 49%
- Total Cell Count [4]: 78
- Population Apoptotic (%) [5]: 53%
- Population Fragmented Nuclei (%) [5]: 24%
- Population Healthy Nuclei (%) [5]: 58%
- Population Hoechst High Intensity Objects (%) [5]: 13%
- Population Membrane Permeable-Phenotype (%) [5]: 26%
- Population Mitochondria Different-Phenotype (%) [5]: 4%
- Population Mitotic Cells (%) [5]: 46%
- Population Normal (%) [5]: 86%
- Population Pyknosed Nuclei (%) [5]: 17%
- Population Tubulin-Different-Phenotype (%) [5]: 58%
- Total Cell Count [5]: 99
- Population Apoptotic (%) [6]: 20%
- Population Fragmented Nuclei (%) [6]: 3%
- Population Healthy Nuclei (%) [6]: 90%
- Population Hoechst High Intensity Objects (%) [6]: 2%
- Population Membrane Permeable-Phenotype (%) [6]: 4%
- Population Mitotic Cells (%) [6]: 80%
- Population Normal (%) [6]: 97%
- Population Pyknosed Nuclei (%) [6]: 6%
- Population Tubulin-Different-Phenotype (%) [6]: 8%
- Total Cell Count [6]: 82
- Population Apoptotic (%) [7]: 38%
- Population Fragmented Nuclei (%) [7]: 38%
- Population Healthy Nuclei (%) [7]: 45%
- Population Hoechst High Intensity Objects (%) [7]: 17%
- Population Membrane Permeable-Phenotype (%) [7]: 15%
- Population Mitochondria Different-Phenotype (%) [7]: 40%
- Population Mitotic Cells (%) [7]: 61%
- Population Normal (%) [7]: 82%
- Population Pyknosed Nuclei (%) [7]: 15%
- Population Tubulin-Different-Phenotype (%) [7]: 60%
- Total Cell Count [7]: 160
- Population Apoptotic (%) [8]: 80%
- Population Fragmented Nuclei (%) [8]: 16%
- Population Healthy Nuclei (%) [8]: 64%
- Population Hoechst High Intensity Objects (%) [8]: 3%
- Population Membrane Permeable-Phenotype (%) [8]: 6%
- Population Mitochondria Different-Phenotype (%) [8]: 78%
- Population Mitotic Cells (%) [8]: 20%
- Population Normal (%) [8]: 96%
- Population Pyknosed Nuclei (%) [8]: 19%
- Population Tubulin-Different-Phenotype (%) [8]: 25%
- Total Cell Count [8]: 107
- Population Apoptotic (%) [9]: 28%
- Population Fragmented Nuclei (%) [9]: 34%
- Population Healthy Nuclei (%) [9]: 52%
- Population Hoechst High Intensity Objects (%) [9]: 13%
- Population Membrane Permeable-Phenotype (%) [9]: 22%
- Population Mitochondria Different-Phenotype (%) [9]: 1%
- Population Mitotic Cells (%) [9]: 71%
- Population Normal (%) [9]: 86%
- Population Pyknosed Nuclei (%) [9]: 12%
- Population Tubulin-Different-Phenotype (%) [9]: 45%
- Total Cell Count [9]: 126
- Population Apoptotic (%) [10]: 0%
- Population Healthy Nuclei (%) [10]: 64%
- Population Hoechst High Intensity Objects (%) [10]: 11%
- Population Membrane Permeable-Phenotype (%) [10]: 9%
- Population Mitochondria Different-Phenotype (%) [10]: 6%
- Population Mitotic Cells (%) [10]: 100%
- Population Normal (%) [10]: 88%
- Population Pyknosed Nuclei (%) [10]: 0%
- Population Tubulin-Different-Phenotype (%) [10]: 47%
- Total Cell Count [10]: 127
- Population Apoptotic (%) [11]: 80%
- Population Fragmented Nuclei (%) [11]: 47%
- Population Healthy Nuclei (%) [11]: 45%
- Population Hoechst High Intensity Objects (%) [11]: 25%
- Population Membrane Permeable-Phenotype (%) [11]: 9%
- Population Mitochondria Different-Phenotype (%) [11]: 27%
- Population Mitotic Cells (%) [11]: 20%
- Population Normal (%) [11]: 74%
- Population Pyknosed Nuclei (%) [11]: 7%
- Population Tubulin-Different-Phenotype (%) [11]: 78%
- Total Cell Count [11]: 191
- Population Apoptotic (%) [12]: 100%
- Population Fragmented Nuclei (%) [12]: 64%
- Population Healthy Nuclei (%) [12]: 35%
- Population Hoechst High Intensity Objects (%) [12]: 16%
- Population Membrane Permeable-Phenotype (%) [12]: 11%
- Population Mitochondria Different-Phenotype (%) [12]: 18%
- Population Mitotic Cells (%) [12]: 0%
- Population Normal (%) [12]: 83%
- Population Pyknosed Nuclei (%) [12]: 0%
- Population Tubulin-Different-Phenotype (%) [12]: 79%
- Total Cell Count [12]: 259
